# According to article PMC9546099 (British Journal of Clinical Pharmacology, 2022):
# Several values for one entry are separate records, joined by “and”; a condition that tells them apart may be missing. Equal entries are not always repeated. Structures can show the parent of a compound that is named as a salt. Where two headings read alike, the source gives them in different places.
# Assays:
# [1] = assay type: in vivo, human; details: for Tlag / Tmax: median (minimum - maximum); for Tmax: t max
# In short: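 Plasma was precipitated with acetonitrile plus internal standards, vortexed and centrifuged. Supernatant was diluted with water for validated LC-MS/MS of parent and metabolites, with quantification limit 10 ng/mL and calibration curves and QC samples in every batch. Noncompartmental analysis per subject gave geometric mean (%CV) parameters, with tmax as median (min–max).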
# [2] = tested on: COMT; details: cited from earlier work; for IC50: read-out: IC50 against COMT
# [3] = Metabolite profiling in plasma AUC pool by LC-AMS; assay type: in vivo, human; details: average, AMS radiodetection
# In short: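 A per-subject plasma AUC pool (Hamilton method) covered at least the last quantifiable time point. Plasma (5 g) was precipitated twice with acetonitrile, evaporated and resuspended in DMSO:acetonitrile:water 20:20:60. LC fractions were measured by AMS, with carbon content in duplicate. Peaks were assigned against spiked synthetic standards (UV 250 nm). Extraction recovery compared pool versus supernatant and reconstituted-extract radioactivity.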
# [4] = cited from earlier work
# [5] = Metabolite profiling in urine and faeces by LC-MS and off-line radiodetection; assay type: in vivo, human
# In short: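 Urine was pooled per subject to ≥80% of recovered radioactivity and concentrated. Faeces were pooled to >90% of excreted radioactivity, plus cross-subject 48-72 h and 96-120 h pools; these were acetonitrile-extracted, dried and reconstituted in acetonitrile:water 20:80. Analysis used accurate-mass LC-MS (± switching, 70 000 resolution, 100-800 amu; HCD MS/MS 17 500) with off-line radiodetection, reported as % administered radioactivity.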
# [6] = rat; cited from earlier work
# [7] = cited from earlier work; remark: listed apart in the source
# [8] = nonhuman primate [NHP]; cited from earlier work
# [9] = cited from earlier work; remark: listed apart in the source
# [10] = male, human, plasma, oral, 100 mg
structure (smiles),measurement,setting,value
"Cc1nc(Cl)c(-c2noc(-c3cc(O)c(O)c([N+](=O)[O-])c3)n2)c(C)c1Cl [BIA 9‐1079, 5-(3-(2,5-dichloro-4,6-dimethylpyridin-3-yl)-1,2,4-oxadiazol-5-yl)-3-nitrobenzene-1,2-diol]",plasma concentration,[1]; below the limit of quantification in almost all time points,< 10 ng/mL
same,IC50,[2],128 nM
"COc1cc(-c2nc(-c3c(C)c(Cl)c(C)[n+]([O-])c3Cl)no2)cc([N+](=O)[O-])c1O [BIA 9‐1100, 2,5-dichloro-3-(5-(4-hydroxy-3-methoxy-5-nitrophenyl)-1,2,4-oxadiazol-3-yl)-4,6-dimethylpyridine 1-oxide]",% of total circulating radioactivity,[3],2.96%
"COc1cc(-c2nc(-c3c(C)c(Cl)c(C)[n+]([O-])c3Cl)no2)cc([N+](=O)[O-])c1O [BIA 9‐1101, 2,5-dichloro-3-(5-(4-hydroxy-3-methoxy-5-nitrophenyl)-1,2,4-oxadiazol-3-yl)-4,6 dimethylpyridine 1-oxide]",% of total circulating radioactivity,[3],0.39%
"Cc1c(Cl)c(C)[n+]([O-])c(Cl)c1-c1noc(-c2cc(OS(=O)(=O)O)c(O)c([N+](=O)[O-])c2)n1 [BIA 9‐1103, 5-(3-(2,5-dichloro-4,6-dimethyl-1-oxidopyridin-3-yl)-1,2,4-oxadiazol-5-yl)-2-hydroxy-3-nitrophenyl sulfate]",% of total circulating radioactivity,[3],58.6%
same,AUCt,"[1]; plasma, geometric mean (% CV)",8120 (75.7) ng.h/ml
same,C max,"[1]; plasma, geometric mean (% CV)",115(48.7) ng/ml
same,Tlag,[1]; plasma,1.05 (1.00‐2.00) h
same,pharmacological activity on COMT,[2],pharmacologically inactive on COMT
same,pharmacological activity on COMT,[2]; listed as 3‐O‐sulfate‐opicapone,pharmacologically inactive
same,binding to plasma proteins,[4],more than 98%
"COc1c(O)cc(-c2nc(-c3c(C)c(Cl)c(C)[n+]([O-])c3Cl)no2)cc1[N+](=O)[O-] [BIA 9‐1104, 2,5-dichloro-3-(5-(3-hydroxy-4-methoxy-5-nitrophenyl)-1,2,4-oxadiazol-3-yl)-4,6-dimethylpyridine 1-oxide]",% of total circulating radioactivity,[3],6.59%
same,IC50,[2],429 nM
"Cc1c(Cl)c(C)[n+]([O-])c(Cl)c1-c1noc(-c2cc(O[C@@H]3O[C@H](C(=O)O)[C@@H](O)[C@H](O)[C@H]3O)c(O)c([N+](=O)[O-])c2)n1 [BIA 9‐1106, 3-(5-(3-((2S,3R,4S,5S,6S)-6-carboxy-3,4,5-trihydroxytetrahydro-2H-pyran-2-yloxy)-4-hydroxy-5-nitrophenyl)-1,2,4-oxadiazol-3-yl)-2,5-dichloro-4,6-dimethylpyridine 1-oxide]",AUC(0-t),[1]; [10],75 ng·h/mL
same,Cmax,[1]; [10],33.6 ng/mL
same,Tmax,[1]; [10],2 h
same,Tlag,[1]; plasma,0.75 (0.500‐2.00) h
same,% of the administered radioactivity in urine,"[5]; average, pooled urine",1.72% and < 2%
"COc1c(OS(=O)(=O)O)cc(-c2nc(-c3c(C)c(Cl)c(C)[n+]([O-])c3Cl)no2)cc1[N+](=O)[O-].c1ccncc1 [BIA 9‐4584, pyridin-1-ium 5-(3-(2,5-dichloro-4,6-dimethyl-1-oxidopyridin-3-yl)-1,2,4-oxadiazol-5-yl)-2-methoxy-3-nitrophenyl sulfate]",% of total circulating radioactivity,[3],2.30%
"COc1c(O)cc(-c2nc(-c3c(C)c(Cl)c(C)[n+]([O-])c3SC[C@H](N)C(=O)O)no2)cc1[N+](=O)[O-].Cl [BIA 9‐5049, (R)-2-((2-amino-2-carboxyethyl)thio)-5-chloro-3-(5-(3-hydroxy-4-methoxy-5-nitrophenyl)-1,2,4-oxadiazol-3-yl)-4,6-dimethylpyridine 1-oxide hydrochloride]",% of total circulating radioactivity,[3],3.72%
"Cc1c(Cl)c(C)[n+]([O-])c(Cl)c1-c1noc(-c2cc(O)c(O)c([N+](=O)[O-])c2)n1 [opicapone, 2,5‐dichloro‐3‐(5‐[3,4‐dihydroxy‐5‐nitrophenyl]‐1,2,4‐oxadiazol‐3‐yl)‐4,6‐dimethylpyridine 1‐oxide, reference compound]",fraction of the dose recovered in faeces,[6],more than 70%
same,dose proportionality of the pharmacokinetic profile,[7],dose‐proportional up to 1200 mg
same,fraction of the dose recovered in faeces,[8],more than 70%
same,cytotoxicity,[9],not to induce cytotoxicity
same,% of total circulating radioactivity,[3],12.1%
same,AUC(0-inf),[1]; [10],1890 ng·h/mL
same,AUC(0-t),[1]; [10],1830 ng·h/mL
same,Cmax,[1]; [10],600 ng/mL
same,half-life,[1]; [10],60 min
same,Tmax,[1]; [10],2 h
same,Tlag,[1]; plasma,0.250 (0.250‐0.500) h
same,% of the administered radioactivity excreted in faeces,"[5]; average, pooled faeces",22.32%
same,unchanged parent observed in urine,[5]; in vivo,Only trace amounts
